Published values collected from several papers.
Compare with care: the assays were run in different laboratories.
Organism: Plasmodium falciparum
Observed: parasite growth

SMILES	assay	system	conditions	IC50
O[C@@H](c1cc(C(F)(F)F)nc2c(C(F)(F)F)cccc12)[C@H]1CCCCN1	SYBR Green	–	blood stage	17 nM
COc1cc(NC(C)CCCNC(=O)c2cccc(C(=O)NCCCC(C)Nc3cc(OC)cc4cccnc34)n2)c2ncccc2c1.Cl (stereo not drawn)	–	D6	blood stage	2.2 µg/mL
COC1=CC(c2ccco2)=NC1=Cc1ccc(CCCCCCCCCC(C)O)[nH]1 (stereo not drawn)	–	D6	blood stage	> 2500 nM
Cc1ccc(-c2ccccc2C(=O)Nc2c(C)cccc2C(=O)O)cc1	–	NF54	48 h, blood stage	> 10000 nM
Clc1ccc2c(c1)nc(NCc1ccccn1)n2Cc1ccccc1	–	NF54	blood stage	> 10000 nM
O=C(O)c1ccccc1NC(=O)c1ccccc1-c1ccccc1	resazurin	NF54	48 h, gametocyte	> 10000 nM
Clc1ccc2c(c1)nc(NCCN1CCOCC1)n2Cc1ccccc1	–	NF54	blood stage	8520 nM
C#CCCCCCCCCC=CCC(O)CC(O)CO (stereo not drawn)	–	W2	drug-resistant strain, blood stage	> 47.6 µg/mL
O=C(Nc1c(F)cccc1C(=O)O)c1cccc(-c2ccccc2)c1	resazurin	NF54	48 h, gametocyte	> 10000 nM
COc1nc2ccc(Br)cc2cc1[C@@H](c1ccccc1)[C@@](O)(CCN(C)C)c1cccc2ccccc12	SYBR Green	–	blood stage	1090 nM
Clc1ccc2c(nc(N3CCNCC3)n2Cc2ccccc2)c1-c1ccccc1	–	NF54	blood stage	3650 nM
C[C@@H]1CC[C@H]2[C@@H](C)C(=O)O[C@@H]3O[C@@]4(C)CC[C@@H]1[C@]32OO4	–	D6	blood stage	0.0085 µg/mL
N=C(N)c1ccc(OCCCCCOc2ccc(C(=N)N)cc2)cc1	SYBR Green	–	blood stage	5.6 nM
c1ccc(Cn2c(N3CCNCC3)nc3cc(-c4ccncc4)ccc32)cc1	–	NF54	blood stage	1660 nM
CCc1ccc(C2=NC(=Cc3ccc(CCCCCCCCCC(C)O)[nH]3)C(OC)=C2)[nH]1 (stereo not drawn)	–	D6	blood stage	17 nM
CCCCCCCCCCCCCC(O)CC(O)CO (stereo not drawn)	–	W2	drug-resistant strain, blood stage	40.8 µg/mL
Clc1ccc2c(c1)nc(NCCNCc1ccccc1)n2Cc1ccccc1	–	NF54	blood stage	86 nM
COc1ccc2[nH]c(-c3ccc(Cc4ccc(OC(F)(F)F)cc4)cc3)c(C)c(=O)c2c1	–	3D7	blood stage	> 350 nM
CN1CCN(C2CCN(c3nccc4[nH]c(-c5cccc(C#N)c5)nc34)CC2)CC1	–	NF54	blood stage	< 100 nM
CCN(CC)CCCC(C)Nc1ccnc2cc(Cl)ccc12 (stereo not drawn)	–	D6	72 h, blood stage	0.01 µg/mL

SMILES	assay	system	conditions	IC50
C[C@H]1[C@@H](O)O[C@@H]2O[C@@]3(C)CC[C@H]4[C@H](C)CC[C@@H]1[C@@]24OO3	–	3D7	72 h, blood stage	5.8 nM
Oc1cccc(C(Nc2nccs2)c2ccc3cccnc3c2O)c1 (stereo not drawn)	SYBR Green	–	blood stage	1200 nM
CC(=O)Nc1ccc(-c2ccc3ncc4c(c3c2)n(-c2cccc(C(F)(F)F)c2)c(=O)n4C)cn1	resazurin	3D7	gametocyte	< 100 nM
CCN(CC)CCCC(C)Nc1ccnc2cc(Cl)ccc12 (stereo not drawn)	–	D6	blood stage	30 nM
Clc1ccc2c(nc(N3CCNCC3)n2Cc2ccccc2)c1Cl	–	NF54	blood stage	55 nM
N=C(N)NCCCCC(=O)Nc1cc(C(F)(F)F)cc(NC(=O)c2cc(C(=O)Nc3cc(C(F)(F)F)cc(NC(=O)CCCCNC(=N)N)c3O[C@@H]3CCNC3)ncn2)c1O[C@@H]1CCNC1	SYBR Green	–	blood stage	670 nM
CCN(CC)CCCC(C)Nc1ccnc2cc(Cl)ccc12 (stereo not drawn)	LDH	–	–	206 nM
Clc1ccc2c(c1)nc(NCCNCc1ccncc1)n2Cc1ccccc1	–	NF54	blood stage	2280 nM
Cc1ccc2c(c1C)NC(=O)[C@]21NN=C(c2ccccc2)S1	SYBR Green	–	blood stage	960 nM
Clc1ccc2c(N3CCN(CCCN4CCN(c5ccnc6cc(Cl)ccc56)CC4)CC3)ccnc2c1	–	–	blood stage	25.8 nM
O=C(O)/C=C/C=C/c1cccc(Oc2cc(Cl)cc(Cl)c2)c1	SYBR Green	–	blood stage	54200 nM
C[C@@]12CCC[C@]3(C)C4=CC(=O)OCC4=C[C@@H](OC1=O)C23 (stereo partly drawn)	–	W2	72 h, drug-resistant strain, blood stage	0.2 µg/mL
c1ccc(Oc2ccc(-c3cc(C4CCOCC4)[nH]n3)cc2)cc1	SYBR Green	–	blood stage	70200 nM
c1ccc(Cn2c(N3CCNCC3)nc3cc(-c4cc[nH]n4)ccc32)cc1	–	NF54	blood stage	> 10000 nM
Cc1cccc(C(=O)O)c1NC(=O)c1cccc(-c2ccccc2)c1	resazurin	NF54	48 h, gametocyte	665 nM
COC(=O)c1cccc(-c2nc3c(N4CCC(N5CCN(C)CC5)CC4)nccc3[nH]2)c1	–	NF54	blood stage	< 100 nM
COc1ccccc1-c1ccccc1C(=O)Nc1c(C)cccc1C(=O)O	resazurin	NF54	48 h, gametocyte	> 10000 nM
CCN(CC)CCCC(C)Nc1ccnc2cc(Cl)ccc12 (stereo not drawn)	–	NF54	blood stage	4.2 nM
COc1cccc2c(-c3ccc4c(c3O)[C@@H](C)N[C@H](C)C4)c(C)cc(OC)c12	SYBR Green	NF54	blood stage	1330 nM
